# Experimental data from different studies.
# Target: Serine/threonine-protein kinase WNK2 (WNK2, Homo sapiens, UniProt Q9Y3S1)
SMILES,observed,mode,method,tested at,endpoint,value
CNC(=O)c1cc(Oc2ccc(NC(=O)Nc3ccc(Cl)c(C(F)(F)F)c3)cc2)ccn1,enzyme activity,inhibitor,,10 µM,inhibition,13%
O=C(O)[C@@H]1[C@@H](Cn2nnc3ccccc3c2=O)CC[C@H]1C(=O)c1ccc(OCCC2CCOCC2)cc1,cell-free assay,,competition with immobilised ligand,1 µM,remaining binding,82%
Cc1ccc(Nc2nccc(N(C)c3ccc4c(C)n(C)nc4c3)n2)cc1S(N)(=O)=O,enzyme activity,inhibitor,,10 µM,inhibition,26%
CO[C@@H](C)c1c(Nc2ccc([C@@H](N(C)C(=O)C3CCS(=O)(=O)CC3)C(F)(F)F)cc2)cnc2cc(Cl)nn12,cell-free assay,,competition with immobilised ligand,1 µM,remaining binding,100%
CCCS(=O)(=O)Nc1ccc(F)c(C(=O)c2c[nH]c3ncc(-c4ccc(Cl)cc4)cc23)c1F,enzyme activity,inhibitor,,1 µM,inhibition,< 10%
O=C(NC[C@@H]1[C@H]2CN(C(=O)OCc3cc(C(F)(F)F)cc(C(F)(F)F)c3)C[C@@H]12)c1ccc2[nH]nnc2c1,cell-free assay,,competition with immobilised ligand,1 µM,remaining binding,84%
CCN(CC)CCNC(=O)c1c(C)[nH]c(/C=C2\C(=O)Nc3ccc(F)cc32)c1C,enzyme activity,inhibitor,,10 µM,inhibition,23%
CN(CCCC(F)(F)F)c1nccc(-c2cnn3ncccc23)n1,binding,,,1 µM,remaining binding,100%
Cc1cnc(NC2CCOCC2)nc1-n1cnc(C(=O)NC(CN)c2cc(F)cc(Cl)c2)c1 (stereo not shown),enzyme activity,inhibitor,radiometric,1 µM,remaining activity,85%
CNC(=O)Nc1ccc2c(c1)[C@@]1(CC2)OC(=O)N(CC(=O)N(Cc2ccc(F)cc2)[C@@H](C)C(F)(F)F)C1=O,cell-free assay,,competition with immobilised ligand,1 µM,remaining binding,59%
Cc1ccc(NC(=O)c2ccc(C)c(C(F)(F)F)c2)cc1C#Cc1nn(C2CCC(O)CC2)c2ncnc(N)c12 (stereo not shown),cell-free assay,,,10 µM,remaining signal,105%
O=C(Nc1cnn(-c2csc(C(=O)NC3COC3)c2)c1)Nc1ccccc1Cl,enzyme activity,inhibitor,,5 µM,remaining activity,96.3%
O=C1NC(=O)c2cc(Nc3ccc(F)cc3)c(Nc3ccc(F)cc3)cc21,cell-free assay,,,0.5 µM,remaining signal,110%
CC(C)(C)c1nc(-c2cccc(NS(=O)(=O)c3c(F)cccc3F)c2F)c(-c2ccnc(N)n2)s1,enzyme activity,inhibitor,radiometric,1 µM,remaining activity,103%
Nc1ncnc2occ(-c3ccc(NC(=O)Nc4cc(C(F)(F)F)ccc4F)cc3)c12,cell-free assay,inhibitor,,20 µM,remaining signal,65%
Nc1cnc(N2CCc3cc(S(=O)(=O)Nc4c(F)cc(Cl)cc4F)cc(N4CCCC4=O)c32)nc1,cell-free assay,,competition with immobilised ligand,1 µM,remaining binding,100%
CCN(CC)c1ccc(C2=NNC(=O)CC2C)cc1[N+](=O)[O-] (stereo not shown),enzyme activity,inhibitor,,10 µM,remaining activity,104%
Cc1cc(NC(=O)c2cccc3cc(-c4cccc5[nH]nc(N)c45)ccc23)ccc1F,enzyme activity,inhibitor,,0.1 µM,activity vs control,98%
O=C(Nc1cnc(Oc2ccc(F)cc2)nc1)N1CCc2ncccc2[C@@H]1c1ccc(F)cc1,cell-free assay,,competition with immobilised ligand,1 µM,remaining binding,79%
